Converted amounts (≈) assume the structure as drawn.
Columns and labels:
Assay type in all cases: functional, organism-based
Amaranthus tricolor = assay: Herbicidal activity against Amaranthus tricolor assessed as plant dead at 25 to 32 degC measured after 7 days; conditions: 168 h
Summary of the method: (§1)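 Seedlings grown at 25-32 °C for about 7 days, then thinned to thirty plants per cup at the two-leaf stage. Emulsion (1 mL per cup) applied by Potter spray tower, after which plants were kept at 25-32 °C. Three replicates per concentration.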

Zea mays = assay: Herbicidal activity against Zea mays (maize) assessed as plant dead at 25 to 32 degC measured after 7 days; conditions: 168 h; summary of the method: as §1
Oryza sativa = assay: Herbicidal activity against Oryza sativa (rice) assessed as plant dead at 25 to 32 degC measured after 7 days; conditions: 168 h; summary of the method: as §1
[1] = system: Vigna radiata var. radiata; assay: Herbicidal activity against Vigna radiata var. radiata assessed as plant dead at 25 to 32 degC measured after 7 days; conditions: 168 h; summary of the method: as §1
Cucumis sativus = assay: Herbicidal activity against Cucumis sativus (cucumber) assessed as plant dead at 25 to 32 degC measured after 7 days; conditions: 168 h; summary of the method: as §1
Triticum aestivum = assay: Herbicidal activity against Triticum aestivum L. (wheat) assessed as plant dead at 25 to 32 degC measured after 7 days; conditions: 168 h; summary of the method: as §1
Glycine max = assay: Herbicidal activity against Glycine max (soybean) assessed as plant dead at 25 to 32 degC measured after 7 days; conditions: 168 h; summary of the method: as §1
Lolium arundinaceum = assay: Herbicidal activity against Festuca arundinacea assessed as plant dead at 25 to 32 degC measured after 7 days; conditions: L., 168 h; summary of the method: as §1

| SMILES | EC50 (Amaranthus tricolor) [µg/mL] | other results |
| --- | --- | --- |
| CC(Oc1ccc(Cl)cc1)C(=O)ON=C1CCCCCCCCCCC(=O)OCCC1 (stereo unspecified) | 17.8 (≈ 39.4 µM) |  |
| Cc1cc(OC(C)C(=O)ON=C2CCCCCCCCCCC(=O)OCCC2)ccc1Cl (stereo unspecified) | 9.5 (≈ 20.4 µM) |  |
| Cc1ccc(OCC(=O)ON=C2CCCCCCCCCCC(=O)OCCC2)cc1 | 55.4 (≈ 133 µM) |  |
| COc1ccc(OCC(=O)ON=C2CCCCCCCCCCC(=O)OCCC2)cc1 | 48.8 (≈ 113 µM) |  |
| CC(Oc1ccc(Cl)cc1Cl)C(=O)ON=C1CCCCCCCCCCC(=O)OCCC1 (stereo unspecified) | 13.5 (≈ 27.8 µM) |  |
| CC1CCC(=NOC(=O)COc2ccc(Cl)cc2)CCCCCCCCCCC(=O)O1 (stereo unspecified) | 12.4 (≈ 27.4 µM) |  |
| CC1CCC(=NOC(=O)COc2ccc(Cl)cc2Cl)CCCCCCCCCCC(=O)O1 (stereo unspecified) | 8.2 (≈ 16.9 µM) |  |
| COC(=O)c1ccccc1S(=O)(=O)NC(=O)N(C)c1nc(C)nc(OC)n1 [TRIBENURON METHYL] | 22.4 (≈ 56.7 µM) |  |
| Cc1cc(Cl)ccc1OCC(=O)ON=C1CCCCCCCCCCC(=O)OC(C)CC1 (stereo unspecified) | 8 (≈ 17.2 µM) |  |
| CC(Oc1cccc(Cl)c1)C(=O)ON=C1CCCCCCCCCCC(=O)OCCC1 (stereo unspecified) | 25.1 (≈ 55.5 µM) |  |
| O=C1CCCCCCCCCC/C(=N\OC(=O)COc2ccc(Cl)cc2)CCCO1 | 15.7 (≈ 35.8 µM) |  |
| O=C1CCCCCCCCCCC(=NOC(=O)COc2ccc(Br)cc2Cl)CCCO1 | 16.9 (≈ 32.7 µM) |  |
| Cc1cc(Cl)ccc1OCC(=O)O/N=C1\CCCCCCCCCCC(=O)OCCC1 | 18.3 (≈ 40.5 µM) |  |
| O=C1CCCCCCCCCC/C(=N/OC(=O)COc2ccc(Cl)cc2)CCCO1 | 16.3 (≈ 37.2 µM) |  |
| O=C1CCCCCCCCCCC(=NOC(=O)COc2cccc([N+](=O)[O-])c2)CCCO1 | 80.9 (≈ 180 µM) |  |
| O=C1CCCCCCCCCCC(=NOC(=O)COc2ccc(Cl)cc2Cl)CCCO1 | 7.7 (≈ 16.3 µM) | EC50 (Zea mays): 0.3 µg/mL (≈ 0.635 µM); EC50 (Oryza sativa): 2.5 µg/mL (≈ 5.29 µM); EC50 [1]: 2.8 µg/mL (≈ 5.93 µM); EC50 (Cucumis sativus): 1.5 µg/mL (≈ 3.18 µM); EC50 (Triticum aestivum): 38.4 µg/mL (≈ 81.3 µM); EC50 (Glycine max): 14.4 µg/mL (≈ 30.5 µM); EC50 (Lolium arundinaceum): 50.2 µg/mL (≈ 106 µM) |
| Cc1ccc(OC(C)C(=O)ON=C2CCCCCCCCCCC(=O)OCCC2)cc1 (stereo unspecified) | 35.9 (≈ 83.2 µM) |  |
| Cc1cc(OC(C)(C)C(=O)ON=C2CCCCCCCCCCC(=O)OCCC2)ccc1Cl | 50.1 (≈ 104 µM) |  |
| Cc1cc(Cl)ccc1OCC(=O)O/N=C1/CCCCCCCCCCC(=O)OCCC1 | 18.2 (≈ 40.3 µM) |  |
| CC1CCC(=NOC(=O)COc2ccc(Br)cc2Cl)CCCCCCCCCCC(=O)O1 (stereo unspecified) | 14.4 (≈ 27.1 µM) |  |

| SMILES | EC50 (Amaranthus tricolor) [µg/mL] | other results |
| --- | --- | --- |
| O=C1CCCCCCCCCCC(=NOC(=O)COc2ccccc2Cl)CCCO1 | 30.6 (≈ 69.9 µM) |  |
| Cc1ccccc1OCC(=O)ON=C1CCCCCCCCCCC(=O)OCCC1 | 117 (≈ 281 µM) |  |
| Cc1cc(OCC(=O)ON=C2CCCCCCCCCCC(=O)OC(C)CC2)ccc1Cl (stereo unspecified) | 3.4 (≈ 7.3 µM) |  |
| Cc1cccc(OC(C)C(=O)ON=C2CCCCCCCCCCC(=O)OCCC2)c1C (stereo unspecified) | 49.6 (≈ 111 µM) |  |
| CC(Oc1ccccc1Cl)C(=O)ON=C1CCCCCCCCCCC(=O)OCCC1 (stereo unspecified) | 18 (≈ 39.8 µM) |  |
| CC1CCC(=NOC(=O)C(C)Oc2ccc(Cl)cc2)CCCCCCCCCCC(=O)O1 (stereo unspecified) | 4.8 (≈ 10.3 µM) |  |
| O=C1CCCCCCCCCC/C(=N/OC(=O)COc2ccc(Br)cc2Cl)CCCO1 | 14.7 (≈ 28.4 µM) |  |
| Cc1cc(Cl)ccc1OCC(=O)ON=C1CCCCCCCCCCC(=O)OCCC1 | 19.6 (≈ 43.4 µM) |  |
| CC(C)(Oc1ccc(Cl)cc1)C(=O)ON=C1CCCCCCCCCCC(=O)OCCC1 | 46.5 (≈ 99.8 µM) |  |
| O=C1CCCCCCCCCC/C(=N\OC(=O)COc2ccc(Br)cc2Cl)CCCO1 | 14.4 (≈ 27.9 µM) |  |
| Cc1cccc(OCC(=O)ON=C2CCCCCCCCCCC(=O)OCCC2)c1C | 52.4 (≈ 121 µM) |  |
| O=C1CCCCCCCCCCC(=NOC(=O)COc2ccc(Cl)cc2)CCCO1 | 18.2 (≈ 41.6 µM) |  |
| Cc1ccc(OCC(=O)ON=C2CCCCCCCCCCC(=O)OCCC2)cc1C | 55.4 (≈ 128 µM) |  |
| Cc1ccc(OC(C)(C)C(=O)ON=C2CCCCCCCCCCC(=O)OCCC2)cc1 | 55.4 (≈ 124 µM) |  |
| O=C(O)COc1ccc(Cl)cc1Cl [2,4-DICHLOROPHENOXYACETIC ACID] | 117 (≈ 531 µM) |  |
| O=C1CCCCCCCCCCC(=NOC(=O)COc2ccccc2)CCCO1 | 73.2 (≈ 181 µM) |  |
| CC(C)(Oc1ccccc1)C(=O)ON=C1CCCCCCCCCCC(=O)OCCC1 | 34.6 (≈ 80.2 µM) |  |
| O=C1CCCCCCCCCCC(=NOC(=O)COc2cccc(Cl)c2)CCCO1 | 23.8 (≈ 54.3 µM) |  |
| CC(Oc1ccccc1)C(=O)ON=C1CCCCCCCCCCC(=O)OCCC1 (stereo unspecified) | 22.4 (≈ 53.6 µM) |  |

— ChEMBL document CHEMBL3045596, “Synthesis and herbicidal activity of 12-(aryloxyacyloxyimino)-1,15-pentadecanlactone derivatives” (J Agric Food Chem, 2009)
